# Screening results deposited in PubChem BioAssay by several laboratories.
# Only some compounds are listed: those with a hit (about 2.2% of all), similar ones and a draw of the others.
# ASAP1 inh: inhibitors of human ASAP1 ArfGAP activity, primary screen, biochemical, fluorescence polarization | ASAP1-stimulated ARF1 GTP hydrolysis, GDP FP detection | inhibition, % at 16.5 µM | hit rate 0.19% among 360,000; in the data active = inhibition above about 25%;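 note: 0% = vehicle with enzyme and substrate and 100% = no enzyme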
# Target sequence (Q9ULH1 325-724 limits assumed): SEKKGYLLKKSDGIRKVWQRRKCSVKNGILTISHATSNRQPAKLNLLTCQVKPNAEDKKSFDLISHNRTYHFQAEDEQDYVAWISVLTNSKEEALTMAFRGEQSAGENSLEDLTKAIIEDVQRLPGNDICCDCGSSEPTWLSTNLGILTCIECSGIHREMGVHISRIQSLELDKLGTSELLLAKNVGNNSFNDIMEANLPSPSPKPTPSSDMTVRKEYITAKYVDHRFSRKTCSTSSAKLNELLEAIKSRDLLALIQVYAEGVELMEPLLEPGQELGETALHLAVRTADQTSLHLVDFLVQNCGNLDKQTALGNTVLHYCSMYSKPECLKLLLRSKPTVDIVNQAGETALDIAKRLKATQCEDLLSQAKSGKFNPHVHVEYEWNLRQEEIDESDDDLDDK
# rCAG binder: binders of r(CAG) RNA repeats, primary screen, biochemical, fluorescence; hit rate 1.3% among 370,000; inhibition, % at 3 µM; AID 651821, 2012; r(CAG) RNA repeat, TO-PRO-1 dye displacement fluorescence;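 active = inhibition above the plate cutoff, the mean of all test compounds on that plate plus 3 SD, cut at about 35% in these data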;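 note: 0% = DMSO alone and 100% = 100 µM mitoxantrone as full dye displacement; higher means more dye released from RNA so lower well fluorescence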
# NadD inh: inhibitors of S. aureus NadD, primary screen, biochemical, colorimetric, uHTS | Nicotinate-nucleotide adenylyltransferase NadD (Staphylococcus aureus N315) | purified NadD enzyme, colorimetric absorbance read-out | inhibition, % at 20 µM | hit rate 0.78% among 360,000; in the data active = inhibition above about 26%
# ARFGAP1 inhibitor: inhibitors of rat ARFGAP1 GAP activity, primary screen, biochemical, fluorescence polarization, GDP tracer; inhibition, % at 16.5 µM; Arfgap1-stimulated ARF1 GTP hydrolysis, GDP FP detection; hit rate 0.26% among 360,000; ADP-ribosylation factor GTPase-activating protein 1 (Rattus norvegicus), Q62848;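 active = inhibition above a per-plate limit, mean inhibition of low control wells plus 3 SD, cut at about 25% in these data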;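 note: 0% = DMSO wells with enzyme and 100% = wells lacking Arfgap1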
# Target sequence (Q62848 1-136 limits assumed): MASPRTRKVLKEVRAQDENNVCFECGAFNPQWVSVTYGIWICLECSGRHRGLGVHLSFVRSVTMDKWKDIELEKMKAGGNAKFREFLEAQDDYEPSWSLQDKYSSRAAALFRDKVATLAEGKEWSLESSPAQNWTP
#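 Material: truncated rat Arfgap1 GAP domain; Incubation: compound-enzyme preincubation 20 min, reaction 120 min, detection 60 min, 25 °C; Read-out: percent inhibition of Arfgap1-stimulated GTP hydrolysis; Technique: FP, GDP Alexa 633 tracer displaced from anti-GDP antibody, 620/688 nm; Controls: No-Arfgap1 wells (100%) versus DMSO full-reaction wells (0%); Replication: single well per compound.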
# * marks the source's active call; other numbers are inactive results; nt = not tested or not shown.
SMILES,ASAP1 inh,rCAG binder,NadD inh,ARFGAP1 inhibitor
COC1=C(Br)C(=O)c2ncccc2C1=O,47.4*,4.8,6.3,21.8
C#CCOCCOCCOCCNc1nc(N2CCN(C(=O)CCCCCCCCCCNC(=O)Cn3cc(C[C@@H](C)O)nn3)CC2)nc(N2CCN(C(=O)CCCCCCCCCCNC(=O)[C@H](CCCN=C(N)N)n3cc(C[C@@H](C)CC)nn3)CC2)n1,nt,nt,38.1*,nt
CC(C)N1CCCC(C)(C(=O)Nc2nc3ccccc3n2C)C1 (centres undefined),1.2,1.9,-1.6,0.1
CCn1c(C)cc(C(=O)CN2C(=O)c3ccccc3S2(=O)=O)c1C,3.7,-1.0,-0.7,10.2
COc1ccc(C(=O)Nc2nnc(CC(=O)N/N=C/c3ccc(O)cc3O)s2)cc1,-1.5,7.4,33.8*,-10.6
Cc1c(N=Nc2c(-c3ccc([N+](=O)[O-])cc3)[nH]n(C(N)=S)c2=O)cccc1[N+](=O)[O-],0.8,21.1,80.7*,2.5
O=C(CCc1ccc(O)c(O)c1)N/N=C/c1ccc2c(c1)OCO2,6.7,3.0,-1.9,4.2
O=C(Nc1ccccc1C(F)(F)F)OC1CCC12CCC(c1ccccc1)CC2 (centres undefined),nt,3.6,nt,nt
C#CCn1c(=NC(=O)c2ccc(S(=O)(=O)N3CCc4ccccc4C3)cc2)sc2cc(S(N)(=O)=O)ccc21,nt,nt,47.4*,nt
CC(=O)OC[C@@H]1CN(Cc2ccccc2)C[C@H](n2cnc3c(NC4CCCC4)ncnc32)O1,-8.9,2.9,-0.8,-1.1
CN(CCO)c1cccc2c1S(=O)(=O)N(Cc1cn(Cc3ccc(Cl)cc3)nn1)Cc1ccccc1O2,nt,3.9,nt,nt
CCn1c(C(=O)O)c(CC(=O)Nc2cccc(C(F)(F)F)c2)c2ccccc21,13.8,34.7*,-7.1,2.2
COc1ccccc1C(=O)NC(=S)NNC(=O)c1sc2ccccc2c1Cl,6.9,2.9,3.0,-4.2
CN=c1scc(-c2ccccc2F)n1/N=C/c1ccc[nH]1,-11.5,10.5,8.9,21.3
COc1ccc(CN(C)C(=O)C2CCCN(c3nc4ccccc4o3)C2)cc1 (centres undefined),nt,-1.8,nt,nt
Cc1[nH]n(C(N)=S)c(=O)c1N=Nc1cc(-c2ccc(Br)cc2)[nH]n1,23.6,12.0,42.6*,5.1
CN1CCCN(S(=O)(=O)c2ccc3c(c2)CCC(=O)N3)CC1,nt,1.8,nt,nt
O=C1C(=O)c2cccnc2-c2ncccc21,1.3,2.5,39.7*,-19.1
C#CCOCCOCCOCCNc1nc(N2CCN(C(=O)CCCCCCCCCCNC(=O)[C@H](CO)n3cc(CCCSC)nn3)CC2)nc(N2CCN(C(=O)CCCCCCCCCCNC(=O)[C@H](CCCN=C(N)N)n3cc(C[C@@H](C)CC)nn3)CC2)n1,nt,nt,62.3*,nt
CC(C)c1ccc(S(=O)(=O)/N=C2/C=C(Sc3ncn[nH]3)C(=O)c3ccccc32)cc1,nt,nt,83.3*,nt
Cn1c(N)c(C(=O)COC(=O)CCCc2nc3ccccc3s2)c(=O)n(C)c1=O,12.5,-4.6,-5.2,5.7
O=C(NC(=S)Nc1ccc2c(c1)OCCO2)c1ccccc1F,10.2,-0.1,-8.8,5.2
COc1cc2c(c(OC)c1)[C@H](/C=C/c1ccccc1)[C@@H]([C@H](O)CO)OC2,nt,4.3,nt,nt
CCN(CC)C(=O)C1=C(C)N(Cc2ccccc2)C(=O)C(CC(=O)NCc2cccc3ccccc23)C1 (centres undefined),-4.6,0.0,6.0,-3.3
COC(=O)c1c(NC(=O)C2CC=CCC2C(=O)O)sc(C)c1C (centres undefined),-1.8,7.9,-8.9,5.6
SMILES,ASAP1 inh,rCAG binder,NadD inh,ARFGAP1 inhibitor
COC(=O)[C@H](Cc1ccccc1)N(Cc1cn(Cc2ccccc2)nn1)S(=O)(=O)c1ccccc1Br,nt,6.6,nt,nt
NNC(=O)Cn1c(-c2nonc2N)nc2ccccc21,0.5,1.1,8.0,-3.3
Oc1ccc(N=Nc2ccc3c(c2)OCCO3)c2ncccc12,0.8,8.7,27.2*,6.2
O=C(Nc1ccc(C(=O)O)cc1)/C(=C\C=C\c1ccccc1)NC(=O)c1ccccc1Cl,-7.0,37.2*,5.6,-11.7
Cc1ccc2nc(/C(C#N)=C\c3cc(C)n(-c4cccc([N+](=O)[O-])c4)c3C)[nH]c2c1,4.8,25.0,29.4*,1.6
O=C(CN1C(=O)/C(=C\c2ccco2)SC1=S)Nc1ccc(O)cc1C(=O)O,8.7,88.4*,2.4,-7.8
COc1ccc(-c2csc(Nc3ncccc3C)n2)cc1OC,19.7,4.3,7.1,22.3
CCOC(=O)N1CCN(S(=O)(=O)c2ccc(C(=O)NNc3nc4cc(C)cc(C)c4s3)cc2)CC1,nt,nt,38.9*,nt
COC(=O)[C@]12C[C@H](CC(=O)NCCc3ccccc3OC)C(=O)N(Cc3cccc4ccccc34)C1=C[C@H](C(C)(C)C)O[C@@H]2C,nt,7.5,nt,nt
COC(=O)[C@H](C(C)C)N(CCc1cn(CC2CCCCC2)nn1)S(=O)(=O)c1ccc(F)cc1Br,nt,-0.3,nt,nt
Cc1ccc(/C=C2\CCC3=C2OC(N)=C(C#N)C3c2ccc(C)cc2)cc1 (centres undefined),nt,nt,45.5*,nt
O=C(/C=C/c1ccc(F)cc1)Nc1ccc(S(=O)(=O)Nc2ncccn2)cc1,-8.2,7.3,-0.9,-8.0
Cc1ccc(C(=O)Nc2nnc(CC(=O)N/N=C/c3ccc(O)c(O)c3)s2)cc1,15.0,15.7,36.6*,-18.5
O=C(COc1ccccc1)Nc1cc(NC(=O)COc2ccccc2)cc(C(=O)O)c1,1.7,33.6,-4.9,-7.6
CCCc1nc2sc3c(SCC(=O)NCc4ccco4)ncnc3c2c2c1CCC2,4.2,-1.1,33.9*,-0.6
O=C(O)c1cccc(Cn2c(Cl)c(/C=N/NC(=O)c3cc4ccccc4cc3O)sc2=O)c1,-4.5,77.2*,11.9,-0.2
CCCCNc1cccc2c1S(=O)(=O)N[C@@H](CC(C)C)CO2,6.4,1.9,nt,10.4
Cc1noc(NS(=O)(=O)c2ccc(NC(=O)/C=C/c3ccc(C(C)C)cc3)cc2)c1C,4.3,85.4*,13.7,-7.1
CS(=O)(=O)c1ccc2nc(NC(=O)c3cccc([N+](=O)[O-])c3)sc2c1,-6.7,19.2,0.0,13.8
c1ccc(CN(Cc2ccccc2)c2nn[nH]n2)cc1,10.4,5.1,1.4,-6.1
COC(=O)Cc1cc(=O)n(-c2nc3ccccc3[nH]2)[nH]1,-0.5,42.3*,-3.8,-3.0
COc1ccccc1Cc1c(-c2ccco2)nc2c(C)cc(Br)cn12,nt,nt,25.0,nt
CCC(=O)OC1(C)C(=O)C=C2C=C(c3ccc(C#N)cc3)OC=C2C1=O (centres undefined),8.0,42.4*,21.3,2.9
COc1ccc(S(=O)(=O)Nc2ccc(Cc3ccncc3)cc2)cc1C,nt,nt,2.7,nt
CC1CCN(c2cc(N3CCC(C)CC3)c([N+](=O)[O-])cc2/C=C(\C#N)c2nn(-c3ccccc3)c(N)c2C#N)CC1,10.5,6.4,50.9*,0.8
Cc1ccc2nc(-c3ccc(SCC(=O)Nc4nnc(C)s4)nc3)[nH]c2c1,-4.2,2.9,16.6,6.5
